Assay results from ChEMBL document CHEMBL3860041, “Synthesis, biological evaluation and molecular modeling study of some new methoxylated 2-benzylthio-quinazoline-4(3H)-ones as nonclassical antifolates” (Bioorg Med Chem Lett, 2016).

Columns and labels:
Assay type in all cases: functional
[1] = Growth inhibition of human NCI-H522 cells at 10 uM after 48 hrs by SRB assay relative to control; details: NCI-H522, 48 h, read-out: GI
Procedure, shortened: (§1)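 NCI 60-cell-line panel, nine tumor subpanels; compounds tested at a single dose of 10 μM in the primary screen.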

[2] = Growth inhibition of human SR cells at 10 uM after 48 hrs by SRB assay relative to control; details: read-out: GI
Procedure, shortened: (§2)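 Primary screen across the full NCI 60 human tumour cell line panel, which covers nine tumour subpanels. A single dose of 10 μM was applied to each line, and growth was recorded for each cell line.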

[3] = Growth inhibition of human HL-60(TB) cells at 10 uM after 48 hrs by SRB assay relative to control; details: HL-60, 48 h, read-out: GI
Procedure, shortened: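 NCI disease-oriented human tumour cell line screen: primary single-dose assay at 10 μM across the full 60-cell-line panel spanning nine tumour subpanels.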

[4] = Growth inhibition of human HCT15 cells at 10 uM after 48 hrs by SRB assay relative to control; details: HCT-15, 48 h, read-out: GI; procedure, shortened: as §1
[5] = Growth inhibition of human SNB75 cells at 10 uM after 48 hrs by SRB assay relative to control; details: SNB-75, 48 h, read-out: GI; procedure, shortened: as §2
[6] = Growth inhibition of human MDA-MB-231 cells at 10 uM after 48 hrs by SRB assay relative to control; details: MDA-MB-231, 48 h, read-out: GI; procedure, shortened: as §1
[7] = Growth inhibition of human MCF7 cells at 10 uM after 48 hrs by SRB assay relative to control; details: MCF7, 48 h, read-out: GI; procedure, shortened: as §1
[8] = Growth inhibition of human KM12 cells at 10 uM after 48 hrs by SRB assay relative to control; details: KM12, 48 h, read-out: GI; procedure, shortened: as §1
[9] = Growth inhibition of human M14 cells at 10 uM after 48 hrs by SRB assay relative to control; details: M14, 48 h, read-out: GI; procedure, shortened: as §1
[10] = Growth inhibition of human SF268 cells at 10 uM after 48 hrs by SRB assay relative to control; details: SF-268, 48 h, read-out: GI; procedure, shortened: as §1
[11] = Growth inhibition of human SK-MEL-5 cells at 10 uM after 48 hrs by SRB assay relative to control; details: SK-MEL-5, 48 h, read-out: GI; procedure, shortened: as §2
[12] = Growth inhibition of human OVCAR8 cells at 10 uM after 48 hrs by SRB assay relative to control; details: OVCAR-8, 48 h, read-out: GI; procedure, shortened: as §1
[13] = Growth inhibition of human MDA-MB-468 cells at 10 uM after 48 hrs by SRB assay relative to control; details: MDA-MB-468, 48 h, read-out: GI; procedure, shortened: as §1
[14] = Growth inhibition of human OVCAR5 cells at 10 uM after 48 hrs by SRB assay relative to control; details: OVCAR-5, 48 h, read-out: GI; procedure, shortened: as §1
[15] = Growth inhibition of human RPMI8226 cells at 10 uM after 48 hrs by SRB assay relative to control; details: RPMI-8226, 48 h, read-out: GI; procedure, shortened: as §1
[16] = Growth inhibition of human IGROV1 cells at 10 uM after 48 hrs by SRB assay relative to control; details: IGROV-1, 48 h, read-out: GI; procedure, shortened: as §1
[17] = Growth inhibition of human 786-0 cells at 10 uM after 48 hrs by SRB assay relative to control; details: 786-0, 48 h, read-out: GI; procedure, shortened: as §1
[18] = Growth inhibition of human MOLT4 cells at 10 uM after 48 hrs by SRB assay relative to control; details: MOLT-4, 48 h, read-out: GI; procedure, shortened: as §1
[19] = Growth inhibition of human A549 cells at 10 uM after 48 hrs by SRB assay relative to control; details: A549, 48 h, read-out: GI; procedure, shortened: as §1
[20] = Growth inhibition of human UO31 cells at 10 uM after 48 hrs by SRB assay relative to control; details: UO-31, 48 h, read-out: GI; procedure, shortened: as §2
[21] = Growth inhibition of human HOP92 cells at 10 uM after 48 hrs by SRB assay relative to control; details: HOP-92, 48 h, read-out: GI; procedure, shortened: as §1
[22] = Growth inhibition of human HOP62 cells at 10 uM after 48 hrs by SRB assay relative to control; details: HOP-62, 48 h, read-out: GI; procedure, shortened: as §1
[23] = Growth inhibition of human HT-29 cells at 10 uM after 48 hrs by SRB assay relative to control; details: HT-29, 48 h, read-out: GI; procedure, shortened: as §1
[24] = Growth inhibition of human OVCAR4 cells at 10 uM after 48 hrs by SRB assay relative to control; details: OVCAR-4, 48 h, read-out: GI; procedure, shortened: as §1
[25] = Growth inhibition of human COLO205 cells at 10 uM after 48 hrs by SRB assay relative to control; details: COLO 205, 48 h, read-out: GI; procedure, shortened: as §1
[26] = Growth inhibition of human SKOV3 cells at 10 uM after 48 hrs by SRB assay relative to control; details: SK-OV-3, 48 h, read-out: GI; procedure, shortened: as §2
[27] = Growth inhibition of human SF295 cells at 10 uM after 48 hrs by SRB assay relative to control; details: SF-295, 48 h, read-out: GI; procedure, shortened: as §1

`COc1cc(CSc2nc3ccc(Cl)cc3c(=O)n2-c2ccccc2)cc(OC)c1OC` gave an inhibition of growth at 10 µM [1] of 61.6%, an inhibition of growth at 10 µM [2] of 54.4% and an inhibition of growth at 10 µM [3] of less than 10%. It also gave an inhibition of growth at 10 µM [4] of 47.5%, an inhibition of growth at 10 µM [5] of 24.3% and an inhibition of growth at 10 µM [6] of 37%. It also gave an inhibition of growth at 10 µM [7] of 23.1%, an inhibition of growth at 10 µM [8] of 50.2% and an inhibition of growth at 10 µM [9] of less than 10%. The inhibition of growth at 10 µM [10] was 22.3%, the inhibition of growth at 10 µM [11] was 18.8% and the inhibition of growth at 10 µM [12] was 15.7%. The inhibition of growth at 10 µM [13] was 42.7%, the inhibition of growth at 10 µM [14] was 15.4% and the inhibition of growth at 10 µM [15] was less than 10%. It also gave an inhibition of growth at 10 µM [16] of 27.5%, an inhibition of growth at 10 µM [17] of 10.7% and an inhibition of growth at 10 µM [18] of 30.3%. The inhibition of growth at 10 µM [19] was 26.1%, the inhibition of growth at 10 µM [20] was 52.2% and the inhibition of growth at 10 µM [21] was 11.1%. The inhibition of growth at 10 µM [22] was 28%, the inhibition of growth at 10 µM [23] was 33% and the inhibition of growth at 10 µM [24] was 18.3%. It also gave an inhibition of growth at 10 µM [25] of 15.5%, an inhibition of growth at 10 µM [26] of less than 10% and an inhibition of growth at 10 µM [27] of 15.8%.
With `COc1ccc(-n2c(SCc3cc(OC)c(OC)c(OC)c3)nc3ccc(Cl)cc3c2=O)cc1` the inhibition of growth at 10 µM [1] was 16.7%, the inhibition of growth at 10 µM [2] was less than 10% and the inhibition of growth at 10 µM [3] was less than 10%. It also gave an inhibition of growth at 10 µM [4] of 19.3%, an inhibition of growth at 10 µM [5] of less than 10% and an inhibition of growth at 10 µM [6] of 36.8%. For the same compound, the inhibition of growth at 10 µM [7] was 15.6%, the inhibition of growth at 10 µM [8] was 18.7% and the inhibition of growth at 10 µM [9] was less than 10%. For the same compound, the inhibition of growth at 10 µM [10] was 15.2%, the inhibition of growth at 10 µM [11] was 15.1% and the inhibition of growth at 10 µM [12] was 13.7%. It also gave an inhibition of growth at 10 µM [13] of 13.4%, an inhibition of growth at 10 µM [14] of 10.5% and an inhibition of growth at 10 µM [15] of 33.8%. The inhibition of growth at 10 µM [16] was 16.3%, the inhibition of growth at 10 µM [17] was less than 10% and the inhibition of growth at 10 µM [18] was 27.6%. The inhibition of growth at 10 µM [19] was 20.2%, the inhibition of growth at 10 µM [20] was 52.1% and the inhibition of growth at 10 µM [21] was 42.9%. For the same compound, the inhibition of growth at 10 µM [22] was less than 10%, the inhibition of growth at 10 µM [23] was 17% and the inhibition of growth at 10 µM [24] was 28.3%. For the same compound, the inhibition of growth at 10 µM [25] was less than 10%, the inhibition of growth at 10 µM [26] was less than 10% and the inhibition of growth at 10 µM [27] was 16.7%.
In the case of `COc1cc2nc(SCc3cc(OC)c(OC)c(OC)c3)n(-c3ccccc3OC)c(=O)c2cc1OC`, the inhibition of growth at 10 µM [1] is reported as less than 10%, the inhibition of growth at 10 µM [2] is reported as 76.2% and the inhibition of growth at 10 µM [4] is reported as 24.6%. For the same compound, the inhibition of growth at 10 µM [5] was 37.2%, the inhibition of growth at 10 µM [6] was 22.6% and the inhibition of growth at 10 µM [7] was 23%. For the same compound, the inhibition of growth at 10 µM [8] was 45.9%, the inhibition of growth at 10 µM [9] was 23% and the inhibition of growth at 10 µM [10] was 30.1%. It also gave an inhibition of growth at 10 µM [11] of less than 10%, an inhibition of growth at 10 µM [12] of 15.4% and an inhibition of growth at 10 µM [13] of 23%. It also gave an inhibition of growth at 10 µM [14] of 11%, an inhibition of growth at 10 µM [15] of 28.8% and an inhibition of growth at 10 µM [16] of 16.9%. The inhibition of growth at 10 µM [17] was less than 10%, the inhibition of growth at 10 µM [18] was 53.2% and the inhibition of growth at 10 µM [19] was 12%. The inhibition of growth at 10 µM [20] was 63.7%, the inhibition of growth at 10 µM [21] was 34.2% and the inhibition of growth at 10 µM [22] was less than 10%. It also gave an inhibition of growth at 10 µM [23] of 33.4%, an inhibition of growth at 10 µM [24] of 16.9% and an inhibition of growth at 10 µM [25] of less than 10%. For the same compound, the inhibition of growth at 10 µM [26] was less than 10% and the inhibition of growth at 10 µM [27] was 26.2%.
